Results as given in ChEMBL document CHEMBL4184268, “Design, synthesis, and biological evaluation of inhibitors of the NADPH oxidase, Nox4” (Bioorg Med Chem, 2018).
Calls of active or inactive are those of the source. The rule behind the calls is not given here.

Key:
[1] = Effect on hypoxanthine/xanthine oxidase-induced superoxide radical scavenging activity up to 100 uM incubated for 1 min measured for 15 mins by cytochrome C assay; assay type: functional
Outline: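 Superoxide from hypoxanthine (100 μM)/xanthine oxidase in PBS with catalase (200 U/mL), compound 1–100 μM, detected by cytochrome C (46 μM) reduction at 550 nm. After 1 min stabilization, read kinetically 1/min for 15 min. Linear slope gave % scavenging. SOD (575 U/mL) as positive control. Means ± SEM of 4 experiments, ANOVA/Dunnett.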

[2] = Effect on hydrogen peroxide radical scavenging activity up to 100 uM measured after 5 mins by Amplex Red assay; assay type: functional
Outline: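 Cell-free H2O2 consumption. Exogenous H2O2 incubated 5 min with compound (1–100 μM) in reaction buffer. Amplex Red/horseradish peroxidase then added for 30 min at room temperature in the dark. Resorufin read at ex 530/em 590 nm. DMSO solvent control. Means ± SEM of 3 independent experiments, one-way ANOVA with Dunnett's test.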

NADPH oxidase 4 = target: T1, NADPH oxidase 4 (Homo sapiens, UniProt Q9NPH5); assay: Inhibition of Nox4 in HASMCs assessed as reduction in TGFbeta-induced increase in smooth muscle alpha actin level pretreated for 30 mins followed by TGFbeta stimulation after 24 hrs by Western blot analysis
T1 sequence (Q9NPH5 whole entry): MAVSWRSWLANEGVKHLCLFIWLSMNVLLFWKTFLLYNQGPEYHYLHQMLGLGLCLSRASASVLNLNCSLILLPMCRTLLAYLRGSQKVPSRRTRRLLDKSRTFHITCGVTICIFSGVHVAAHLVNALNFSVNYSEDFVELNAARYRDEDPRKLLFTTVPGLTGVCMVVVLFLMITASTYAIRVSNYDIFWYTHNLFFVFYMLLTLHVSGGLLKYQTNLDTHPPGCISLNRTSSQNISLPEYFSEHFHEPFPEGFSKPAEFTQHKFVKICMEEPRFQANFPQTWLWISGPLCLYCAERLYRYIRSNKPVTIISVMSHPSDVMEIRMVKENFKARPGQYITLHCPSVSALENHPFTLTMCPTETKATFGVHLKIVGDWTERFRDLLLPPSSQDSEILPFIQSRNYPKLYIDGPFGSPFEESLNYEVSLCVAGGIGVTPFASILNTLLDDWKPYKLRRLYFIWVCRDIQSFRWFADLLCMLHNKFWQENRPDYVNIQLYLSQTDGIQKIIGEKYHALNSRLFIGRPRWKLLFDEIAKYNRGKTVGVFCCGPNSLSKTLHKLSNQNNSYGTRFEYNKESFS
Outline: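 HASMs (<passage 10) at 80% confluence, serum-reduced (0.1% FBS) 24 h, pretreated 30 min with compound (1–100 μM), then TGF-β 2 ng/ml for 24 h. Lysates blotted for α-SMA normalized to β-tubulin, ECL detection. TGF-β alone set as 100%. IC50 by non-linear regression, means ± SEM from 3–4 independent experiments.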

HASMC = assay: Effect on TGFbeta-induced Nox4 mRNA expression in HASMCs at 1 to 100 uM pretreated for 30 mins followed by TGFbeta addition measured after 24 hrs by qPCR analysis; assay type: functional, cell-based; conditions: Homo sapiens
[3] = Cytotoxicity against HASMCs assessed as cell viability at 10 uM after 24 hrs by calcein/AM/ethidium homodimer-1 staining based fluorescence microscopic analysis relative to control; conditions: human, HASMC cells; read-out: Activity
Outline: (§1)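 HASMs (before passage 10) grown to 80% confluence, then serum-reduced (0.1% FBS) for 24 h. Cells were pretreated with compound for 30 min, then given TGF-β (2 ng/ml) for 24 h. Stained with calcein/AM (2 μM) and ethidium homodimer-1 (4 μM) for 10 min at room temperature, read by fluorescence microscopy. Controls: untreated cells as negative, 70% ethanol for 30 min as positive.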

[4] = Cytotoxicity against HASMCs assessed as cell viability at 100 uM after 24 hrs by calcein/AM/ethidium homodimer-1 staining based fluorescence microscopic analysis relative to control; conditions: human, HASMC cells; read-out: Activity; outline: as §1

| IC50 (NADPH oxidase 4) [µM] | SMILES | Activity [1] | Activity [2] | Activity (HASMC) | viability at 24 h, 10 µM [3] [%] | viability at 24 h, 100 µM [4] [%] |
| --- | --- | --- | --- | --- | --- | --- |
| 0.5 | COc1ccc(S(=O)(=O)N2CCN(c3ccc(C(F)(F)F)cc3)C2=O)cc1 | inactive | inactive | inactive | 97 | – |
| 3.7 | O=C1N(c2ccc(C(F)(F)F)cc2)CCCN1S(=O)(=O)c1ccc(F)cc1 | inactive | inactive | inactive | – | 100 |
| 27 | COc1ccc(S(=O)(=O)N2CCCN(c3ccc(C(F)(F)F)cc3)C2=O)cc1 | inactive | inactive | inactive | – | 92 |
